Source: ChEMBL document CHEMBL1137076, “New arylpiperazine 5-HT(1A) receptor ligands containing the pyrimido[2,1-f]purine fragment: synthesis, in vitro, and in vivo pharmacological evaluation” (J Med Chem, 2004)

Tests used:
[1] = target: 5-hydroxytryptamine receptor 2A (Rattus norvegicus, UniProt P14842); assay: Ability to bind to central serotonin 5-hydroxytryptamine 2A receptor in vitro in cortex of the rat brain using [3H]ketanserin radioligand; format: tissue-based
Method in brief: (§1)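 Competition binding in rat brain tissue: hippocampus with [3H]-8-OH-DPAT (5-HT1A); cortex with [3H]-ketanserin (5-HT2A) or [3H]-prazosin (α1). Ki from at least three experiments using 10–14 concentrations (10⁻¹⁰–10⁻⁵ M), each in triplicate.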

[2] = target: T1, 5-hydroxytryptamine receptor 1A (Rattus norvegicus, UniProt P19327); assay: Ability to bind to central serotonin 5-hydroxytryptamine 1A receptor in vitro in hippocampus of the rat brain using [3H]8-OH-DPAT radioligand; format: tissue-based; method in brief: as §1
T1 sequence (P19327 whole entry): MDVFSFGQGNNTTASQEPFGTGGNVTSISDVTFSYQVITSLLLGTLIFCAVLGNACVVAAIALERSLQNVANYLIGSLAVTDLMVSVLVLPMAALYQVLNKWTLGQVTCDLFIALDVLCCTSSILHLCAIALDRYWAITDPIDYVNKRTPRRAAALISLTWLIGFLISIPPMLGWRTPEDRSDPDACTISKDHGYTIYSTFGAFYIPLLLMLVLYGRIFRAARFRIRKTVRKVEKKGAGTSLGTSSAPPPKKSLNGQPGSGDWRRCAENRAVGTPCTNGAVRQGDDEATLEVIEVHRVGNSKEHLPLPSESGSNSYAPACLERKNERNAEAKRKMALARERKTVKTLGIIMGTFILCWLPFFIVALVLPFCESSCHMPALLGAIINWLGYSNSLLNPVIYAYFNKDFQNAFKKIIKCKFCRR

[3] = organism: Mus musculus; assay: Ability to inhibit 8-OH-DPAT-induced hypothermia was taken as a measure of presynaptic antagonistic activity; Antagonist; format: functional, organism-based; settings: filed as antagonist
[4] = target: T2, 5-hydroxytryptamine receptor 1A (Mus musculus) (UniProt Q64264); assay: Compound was tested for hypothermia with the activation of presynaptic 5-HT1A receptor agonist (8-OH-DPAT) in mice; Antagonist; format: functional; settings: filed as antagonist
T2 sequence (whole entry): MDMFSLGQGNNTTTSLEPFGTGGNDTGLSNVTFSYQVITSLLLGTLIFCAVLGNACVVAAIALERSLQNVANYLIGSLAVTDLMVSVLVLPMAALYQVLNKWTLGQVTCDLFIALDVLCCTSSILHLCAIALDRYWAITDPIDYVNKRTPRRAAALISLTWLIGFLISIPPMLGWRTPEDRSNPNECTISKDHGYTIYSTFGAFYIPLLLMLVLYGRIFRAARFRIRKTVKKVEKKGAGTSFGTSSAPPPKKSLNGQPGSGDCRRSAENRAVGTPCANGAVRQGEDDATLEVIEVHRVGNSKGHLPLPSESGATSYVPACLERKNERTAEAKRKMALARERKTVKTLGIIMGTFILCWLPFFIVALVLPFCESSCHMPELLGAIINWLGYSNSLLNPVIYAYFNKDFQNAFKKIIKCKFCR

Chain of 5-hydroxytryptamine receptor 2A (P14842 whole entry): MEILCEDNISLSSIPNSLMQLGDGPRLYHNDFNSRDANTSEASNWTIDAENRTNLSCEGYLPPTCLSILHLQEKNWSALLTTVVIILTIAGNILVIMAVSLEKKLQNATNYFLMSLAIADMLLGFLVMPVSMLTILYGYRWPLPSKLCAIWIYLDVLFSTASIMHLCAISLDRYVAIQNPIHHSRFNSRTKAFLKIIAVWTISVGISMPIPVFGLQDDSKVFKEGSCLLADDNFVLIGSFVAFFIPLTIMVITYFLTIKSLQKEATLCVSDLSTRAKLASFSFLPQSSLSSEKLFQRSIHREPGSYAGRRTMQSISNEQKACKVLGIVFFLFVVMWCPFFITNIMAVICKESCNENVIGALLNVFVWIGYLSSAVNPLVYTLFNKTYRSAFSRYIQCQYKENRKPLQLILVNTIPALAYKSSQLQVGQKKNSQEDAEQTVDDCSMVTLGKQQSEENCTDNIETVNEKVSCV

Ki [1]: 326 nM | Ki [2]: 11.5 nM | Functional profile [4]: Antagonist
SMILES: Cn1c(=O)c2c(nc3nc(NCCN4CCN(c5ccccc5)CC4)ccn32)n(C)c1=O
Functional profile [3]: Antagonist
